Experimental data reported in ChEMBL document CHEMBL4364279, “Design, synthesis, in-silico and biological evaluation of novel chalcone-O-carbamate derivatives as multifunctional agents for the treatment of Alzheimer's disease” (Eur J Med Chem, 2019).
The source made the active and inactive calls. The rule behind the calls is not given here.

What was measured:
Mus musculus [1] = test: Reversal of scopolamine-induced memory cognitive memory impairment in Kunming mouse assessed as increase in spontaneous alteration behavior at 2.6 mg/kg, ig pretreated for 30 mins followed by scopolamine challenge and after 30 mins by Y-maze test; format: functional, organism-based
[2] = Inhibition of Cu2+-induced amyloid beta (1 to 42 residues) (unknown origin) aggregation assessed as appearance of small bulk aggregates at 25 uM after 24 hrs uranyl acetate staining-based by TEM analysis
Procedure, shortened: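 Aβ1-42 (25 µM) and Cu2+ (25 µM) incubated with compound at 37 °C for 24 h. Aliquots applied to carbon-coated copper/rhodium grids for 2 min at room temperature, washed with water, stained with 1% w/v uranyl acetate, air-dried 15 min, then examined by field-emission TEM.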

[3] = biological target: Cholinesterase (Homo sapiens) (UniProt P06276); test: Reversible competitive inhibition of BuChE (unknown origin) assessed as […] at 1 to 6 uM using butyrylthiocholine iodide as susbtrate
[4] = Metal chelating activity of the compound assessed as formation of Cu2+-compound complex by measuring red shift in maximum absorption at 37.5 uM after 30 mins by UV-vis absorption spectra analysis (reference value: 359 nanometer)
Procedure, shortened: (§1)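 Metal binding examined by plate-reader absorbance scan using CuCl2, ZnCl2, AlCl3, FeSO4, CuCl and Fe(NO3)3 as metal sources.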

[5] = Metal chelating activity of the compound assessed as formation of Al3+-compound complex by measuring red shift in maximum absorption at 37.5 uM after 30 mins by UV-vis absorption spectra analysis (reference value: 359 nanometer); procedure, shortened: as §1
[6] = biological target: Amyloid-beta precursor protein (Homo sapiens) (UniProt P05067); test: Inhibition of self-induced amyloid beta (1 to 42) (unknown origin) aggregation at 25 uM after 24 hrs by thioflavin-T based fluorescence assay relative to control
PC-12 = test: Neuroprotective activity against H2O2-induced cell death in rat PC12 cells assessed as cell viability at 1 uM pretreated for 2 hrs followed by H2O2 addition measured after 30 mins by MTT assay (reference value: 49.6%); format: functional; conditions: read-out: Activity
[7] = biological target: Cholinesterase (Equus caballus) (UniProt P81908); test: Reversible inhibition of equine serum BuChE assessed as enzyme activity at 0.1 times IC50 using butyrylthiocholine iodide as substrate by Ellman's method relative to control; parameters: scale not given: the % may be the effect or the level left
Procedure, shortened: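 Reversibility tested by recovery of equine serum BuChE activity after dilution of inhibitor, with activity monitored over time up to 240 min by the Ellman method (DTNB read at 412 nm). Activity expressed relative to untreated control. Three independent experiments.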

[8] = Disaggregation of Cu2+-induced preformed fibrils of amyloid beta (1 to 42 residues) (unknown origin) at 25 uM measured after 24 hrs by TEM analysis
Procedure, shortened: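 Aβ1-42 (25 µM) with Cu2+ (25 µM) at 37 °C for 24 h, then compound (25 µM) added for another 24 h. 10 µL aliquots put on carbon-coated copper/rhodium grids for 2 min at room temperature, washed twice with water, stained with 1% w/v uranyl acetate, dried 15 min, then imaged by field-emission TEM.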

[9] = biological target: T1, Amine oxidase [flavin-containing] B (Homo sapiens, UniProt P27338); test: biochemical; format: cell-based
T1 sequence (P27338 whole entry): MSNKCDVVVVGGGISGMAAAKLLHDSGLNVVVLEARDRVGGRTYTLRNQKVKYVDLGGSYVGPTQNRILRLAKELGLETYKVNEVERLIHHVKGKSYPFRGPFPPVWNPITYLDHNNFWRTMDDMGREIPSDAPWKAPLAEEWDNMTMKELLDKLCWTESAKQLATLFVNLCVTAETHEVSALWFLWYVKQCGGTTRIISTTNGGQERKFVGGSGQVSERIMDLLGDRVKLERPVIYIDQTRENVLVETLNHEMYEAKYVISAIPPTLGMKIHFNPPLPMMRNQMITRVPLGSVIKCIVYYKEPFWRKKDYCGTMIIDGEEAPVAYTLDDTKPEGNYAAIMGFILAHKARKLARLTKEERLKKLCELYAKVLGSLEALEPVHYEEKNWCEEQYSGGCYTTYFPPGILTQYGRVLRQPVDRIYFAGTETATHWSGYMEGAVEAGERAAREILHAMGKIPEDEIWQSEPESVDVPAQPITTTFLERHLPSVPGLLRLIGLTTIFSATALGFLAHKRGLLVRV

[10] = Disaggregation of Cu2+ induced preformed fibrils of amyloid beta (1 to 42) (unknown origin) at 25 uM preincubated with Cu2+ for 24 hrs followed by compound addition and measured after 24 hrs by thioflavin-T based fluorescence assay relative to control
Procedure, shortened: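 Aβ1-42 (25 µM) and Cu2+ (25 µM) preincubated at 37 °C for 24 h, then compound (25 µM) added and incubated a further 24 h at 37 °C. ThT (5 µM in 50 mM glycine-NaOH, pH 8.5) added; fluorescence at ex 446/em 490 nm, background subtracted, % vs no-compound control. Three independent experiments.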

[11] = Toxicity in Kunming mouse assessed as mortality at 20 to 500 mg/kg measured up to 14 days; format: organism-based; conditions: in vivo, 336 h
[12] = Metal chelating activity of the compound assessed as formation of Fe2+-compound complex at 37.5 uM after 30 mins by UV-vis absorption spectra analysis; procedure, shortened: as §1
Mus musculus [13] = test: Reversal of scopolamine-induced memory cognitive memory impairment in Kunming mouse assessed as change in spontaneous alteration behavior at 7.8 mg/kg, ig pretreated for 30 mins followed by scopolamine challenge and after 30 mins by Y-maze test (reference value: 45.6%); format: functional
Mus musculus [14] = test: Effect on total arm entries in Kunming mouse model of scopolamine-induced cognitive impairment in at 2.6 to 23.4 mg/kg, ig pretreated for 30 min followed by scopolamine challenge and measured after 30 mins by Y-maze test; format: ADME, organism-based; conditions: in vivo, po, 0.5 h
[15] = biological target: Cholinesterase (Equus caballus) (UniProt P81908); test: Reversible inhibition of equine serum BuChE assessed as enzyme activity at IC50 using butyrylthiocholine iodide as substrate by Ellman's method relative to control; parameters: scale not given: the % may be the effect or the level left
[16] = Toxicity in Kunming mouse assessed as abnormal behavior at 20 to 500 mg/kg measured up to 14 days; format: organism-based; conditions: in vivo, 336 h
[17] = Antioxidant activity assessed as trolox equivalents of AAPH radical scavenging activity preincubated for 15 mins followed by AAPH addition and measured every minute for 90 mins by ORAC-FL assay; format: functional
[18] = Metal chelating activity assessed as mole fraction of compound required to show 1:1 stoichiometry for compound-Cu2+ complex at 37.5 uM after 30 mins by UV spectrometry method
Procedure, shortened: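 Molar-ratio method: a methanol solution of compound (final 37.5 µM) titrated with ascending amounts of CuCl2, with absorbance followed at 426 nm by plate reader.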

[19] = Inhibition of Cu2+-induced amyloid beta (1 to 42 residues) (unknown origin) aggregation at 25 uM after 24 hrs by thioflavin-T based fluorescence assay relative to control
Procedure, shortened: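 Aβ1-42 (25 µM) and Cu2+ (25 µM) incubated at 37 °C for 24 h with or without compound (25 µM). ThT (5 µM in 50 mM glycine-NaOH, pH 8.5) then added; fluorescence read at ex 446/em 490 nm. Inhibition = (1−IFi/IFc)×100 after background subtraction. Three independent experiments.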

Chain of Cholinesterase (Equus caballus) (P81908 whole entry): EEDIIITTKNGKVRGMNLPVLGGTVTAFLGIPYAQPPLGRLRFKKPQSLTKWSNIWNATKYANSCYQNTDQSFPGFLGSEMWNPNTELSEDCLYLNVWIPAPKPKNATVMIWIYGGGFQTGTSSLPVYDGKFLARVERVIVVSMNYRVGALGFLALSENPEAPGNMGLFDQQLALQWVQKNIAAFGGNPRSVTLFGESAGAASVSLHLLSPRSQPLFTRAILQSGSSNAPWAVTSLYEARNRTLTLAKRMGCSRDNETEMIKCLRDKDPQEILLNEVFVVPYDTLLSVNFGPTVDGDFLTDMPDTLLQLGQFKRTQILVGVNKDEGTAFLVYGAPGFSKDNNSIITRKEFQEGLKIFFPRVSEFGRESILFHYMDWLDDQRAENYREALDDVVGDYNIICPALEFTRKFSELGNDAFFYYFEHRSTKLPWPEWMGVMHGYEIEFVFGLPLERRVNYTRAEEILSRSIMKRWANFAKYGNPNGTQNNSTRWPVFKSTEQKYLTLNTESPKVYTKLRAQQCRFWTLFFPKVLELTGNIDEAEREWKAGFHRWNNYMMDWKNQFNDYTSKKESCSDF
Chain of Amyloid-beta precursor protein (Homo sapiens) (P05067 whole entry): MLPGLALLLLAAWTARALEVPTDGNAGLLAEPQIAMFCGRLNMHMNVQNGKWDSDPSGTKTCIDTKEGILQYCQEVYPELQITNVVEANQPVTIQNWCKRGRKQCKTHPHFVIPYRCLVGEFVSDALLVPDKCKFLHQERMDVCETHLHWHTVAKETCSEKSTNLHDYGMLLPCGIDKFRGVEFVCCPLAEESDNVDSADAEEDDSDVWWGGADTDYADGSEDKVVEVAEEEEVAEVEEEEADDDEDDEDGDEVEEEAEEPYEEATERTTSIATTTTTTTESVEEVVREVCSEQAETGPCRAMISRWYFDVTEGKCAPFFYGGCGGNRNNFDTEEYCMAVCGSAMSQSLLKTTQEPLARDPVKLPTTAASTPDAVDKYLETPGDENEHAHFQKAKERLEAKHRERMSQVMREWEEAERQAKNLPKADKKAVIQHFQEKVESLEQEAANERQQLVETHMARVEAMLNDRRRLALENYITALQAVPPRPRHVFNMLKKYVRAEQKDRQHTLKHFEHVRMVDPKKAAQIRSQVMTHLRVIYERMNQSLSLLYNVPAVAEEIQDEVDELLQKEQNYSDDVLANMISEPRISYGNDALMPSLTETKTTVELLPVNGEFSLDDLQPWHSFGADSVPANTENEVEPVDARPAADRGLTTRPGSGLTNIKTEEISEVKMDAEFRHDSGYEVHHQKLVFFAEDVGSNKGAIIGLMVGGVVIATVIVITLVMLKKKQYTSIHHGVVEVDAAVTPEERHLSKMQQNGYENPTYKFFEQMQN
Chain of Cholinesterase (Homo sapiens) (P06276 whole entry): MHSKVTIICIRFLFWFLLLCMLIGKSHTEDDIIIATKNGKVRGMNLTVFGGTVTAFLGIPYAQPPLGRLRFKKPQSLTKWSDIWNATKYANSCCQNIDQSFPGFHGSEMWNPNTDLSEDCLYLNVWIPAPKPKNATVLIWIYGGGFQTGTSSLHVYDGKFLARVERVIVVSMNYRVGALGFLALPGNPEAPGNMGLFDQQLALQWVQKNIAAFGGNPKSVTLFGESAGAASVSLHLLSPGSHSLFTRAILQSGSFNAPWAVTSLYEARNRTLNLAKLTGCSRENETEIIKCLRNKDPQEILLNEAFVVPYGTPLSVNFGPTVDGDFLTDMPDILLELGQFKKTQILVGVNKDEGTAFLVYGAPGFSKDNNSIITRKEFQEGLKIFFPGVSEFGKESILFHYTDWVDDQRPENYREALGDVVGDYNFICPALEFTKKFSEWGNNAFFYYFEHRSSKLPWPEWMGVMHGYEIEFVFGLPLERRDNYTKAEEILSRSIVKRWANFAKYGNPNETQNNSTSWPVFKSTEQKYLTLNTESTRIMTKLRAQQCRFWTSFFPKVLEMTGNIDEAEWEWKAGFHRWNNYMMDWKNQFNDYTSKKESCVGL

CCN(C)C(=O)Oc1cccc(/C=C/C(=O)c2ccccc2O)c1
Activity (Mus musculus [1]): Active
inhibition [2]: Active
inhibition [3]: Active
Activity [4]: 435 nm
Activity [5]: 428 nm
inhibition [6]: 63.9%
viability at 1 µM (PC-12): 62.9%
Activity [7]: 50.8%
Activity [8]: Active
IC50 [9]: 1300 nM
Activity [10]: 83.1%
Activity [11]: Non-Toxic
Activity [12]: inactive
Activity (Mus musculus [13]): 65.1%
Activity (Mus musculus [14]): Non-Toxic
Activity [15]: 50.1%
Activity [16]: Non-Toxic
Activity [17]: 1.3 µMequiv/µM
Activity [18]: 0.97 molar ratio
inhibition [19]: 78.3%
